For test [1], the target named is Beta-secretase 1 (Homo sapiens) (UniProt P56817). As to the kind of experiment: Inhibition of BACE1 mediated APP cleavage in human HeLa cells expressing swAPP at 200 nM by electrochemiluminescence assay. The class given is cell-based.
For test [2] the target is unchanged. Nature of the test: Inhibition of BACE1 mediated APP cleavage in human HeLa cells expressing swAPP at 2 uM after 4 hrs by immunoblot. The format is cell-based. For orientation: A western blot detects proteins with antibodies after separation by electrophoresis.
For test [3] the target is unchanged. As to the kind of experiment: Inhibition of BACE1 mediated APP cleavage in human HeLa cells expressing swAPP assessed as amyloid beta production at 2 uM after 4 hrs by immunoblot. The class given is cell-based.
Test [4] concerns the target Beta-secretase 1 (Mus musculus) (UniProt P56818). As to the kind of experiment: Inhibition of BACE1 mediated APP cleavage in mouse N2a cells expressing swAPP by electrochemiluminescence assay. The format is cell-based.
The target of test [5] is Beta-secretase 1 (Homo sapiens) (UniProt P56817). As to the kind of experiment: Inhibition of BACE1 mediated APP cleavage in human HeLa cells expressing swAPP assessed as amyloid beta production using rhodamine-labeled compound at 2 uM. The format is cell-based. In a few lines: (§1)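 Rhodamine-labeled inhibitors at 2 μM on HeLa-swAPP cells; medium analyzed by ECL for sAPPβ and Aβ40, with viability (percent survival). Means ± SD, representative of three independent experiments.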

The target is the same in test [6]. Nature of the test: Inhibition of BACE1 mediated APP cleavage in human HeLa cells expressing swAPP assessed as beta cleaved ectodomain of APP level using rhodamine-labeled compound at 0.1 mM. The format is cell-based. An outline of the steps: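 HeLa-swAPP cells treated with a range of concentrations of the sterol-linked inhibitor; β-cleaved ectodomain detected by immunostaining and imaging, nuclei counterstained with DAPI.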

Test [7] shares this target. Nature of the test: Inhibition of BACE1 mediated APP cleavage in human HeLa cells expressing swAPP assessed as as beta cleaved ectodomain of APP level using rhodamine-labeled compound at 2 uM. The format is cell-based. An outline of the steps: as §1
The subject of test [8] is HeLa. Nature of the test: Increase in alpha secretase mediated APP cleavage in human HeLa cells expressing swAPP assessed as alpha cleaved ectodomain of APP at 200 nM by electrochemiluminescence assay. The format is cell-based.
The test system of test [9] is HeLa. As to the kind of experiment: Increase in alpha secretase mediated APP cleavage in human HeLa cells expressing swAPP at 2 uM after 4 hrs by immunoblot. The class given is cell-based.
For test [10], the system named is Drosophila. Nature of the test: Reduction on lethality of Drosophila UAS-APP/UAS-APP; UAS-BACE523/UAS-BACE523 flies expressing BACE mutant assessed as increase in survival by measuring eclosion numbers 4 mM dosed in diet. The class given is functional, organism-based.
In another test the test system is Mus musculus. Nature of the test: Reduction in amyloid beta production in transgenic swAPP/PSDE9 mouse expressing APP KM670/671NL mutant and presenilin-1 […] at 10 mM dosed stereotaxically into hippocampus after 4 hrs. The class given is functional, organism-based. An outline of the steps: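 APPsw/PSΔE9 transgenic mice given a stereotaxic injection into the hippocampus, with DMSO as solvent control; hippocampal Aβ measured 4 hours later. Means ± SD, Student t test.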

Test [11] relates to Drosophila. As to the kind of experiment: Reduction on lethality of Drosophila w:actin-GAL4/Cyo;UASDPsn/Tm3 flies expressing presenilin mutant assessed as increase in survival by measuring eclosion numbers 4 mM dosed in diet. The format is functional, organism-based.
The target of test [12] is Beta-secretase 1 (Homo sapiens) (UniProt P56817). As to the kind of experiment: Inhibition of BACE1 mediated APP cleavage in human HeLa cells expressing swAPP at 200 nM after 4 hrs. The class given is cell-based. In a few lines: (§2)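 HeLa-swAPP cells incubated with compounds at 20 nM or 200 nM for 4 hours; harvested medium assayed for sAPPβ and expressed as percent inhibition of β cleavage, mean ± SD.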

Test [13] shares this target. Nature of the test: Inhibition of BACE1 mediated APP cleavage in human HeLa cells expressing swAPP at 20 nM after 4 hrs. The format is cell-based. An outline of the steps: as §2
Test [14] shares this target. As to the kind of experiment: Inhibition of BACE1 ectodomain relative to control.
The target is the same in test [15]. Nature of the test: Inhibition of BACE1 mediated APP cleavage in human HeLa cells expressing swAPP assessed as as beta cleaved ectodomain of APP level. The class given is cell-based.

Active and inactive are the calls of the source. The calls are words filed in the database; no cut-off is given here. Square brackets hold non-standard residues; d marks the D form. Peptide text beside a SMILES is read from it. * marks the point of attachment. Piperazinyl(4-RhodamineB) = CCN(CC)c1ccc2c(-c3ccccc3C(=O)N3CCN(*)CC3)c3ccc(=[N+](CC)CC)cc-3oc2c1; X4 = CC(C)CCC[C@@H](C)[C@H]1CC[C@H]2[C@@H]3CC[C@H]4C[C@@H](OCC(=O)*)CC[C@]4(C)[C@H]3CC[C@]12C; X1 = CC(C)CCC[C@@H](C)[C@H]1CC[C@H]2[C@@H]3CCC4C[C@@H](O*)CC[C@]4(C)[C@H]3CC[C@]12C; Sta = CC(C)C[C@H](N)[C@@H](O)CC(=O)O; PEG4 = NCCOCCOCCOCCOCCC(=O)O; PEG3 = NCCOCCOCCOCCC(=O)O; X3 = CCCCCCCCCCCCCCCCO*; X2 = CCCCCCCCCCCCCCO*; βAla = NCCC(=O)O

Chain of Beta-secretase 1 (Homo sapiens) (P56817 whole entry): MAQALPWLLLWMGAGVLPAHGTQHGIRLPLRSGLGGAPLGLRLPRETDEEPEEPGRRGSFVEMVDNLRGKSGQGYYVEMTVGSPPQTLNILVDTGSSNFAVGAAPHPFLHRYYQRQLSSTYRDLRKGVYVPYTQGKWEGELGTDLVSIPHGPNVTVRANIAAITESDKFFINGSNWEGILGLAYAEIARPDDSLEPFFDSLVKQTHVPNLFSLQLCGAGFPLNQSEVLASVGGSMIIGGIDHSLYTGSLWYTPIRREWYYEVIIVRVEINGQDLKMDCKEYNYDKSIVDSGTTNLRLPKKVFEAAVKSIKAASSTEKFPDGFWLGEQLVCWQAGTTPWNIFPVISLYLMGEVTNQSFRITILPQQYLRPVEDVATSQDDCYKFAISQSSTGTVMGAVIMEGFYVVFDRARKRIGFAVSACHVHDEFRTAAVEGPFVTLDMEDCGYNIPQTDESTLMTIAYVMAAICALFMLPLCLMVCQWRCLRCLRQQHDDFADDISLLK
Chain of Beta-secretase 1 (Mus musculus) (P56818 whole entry): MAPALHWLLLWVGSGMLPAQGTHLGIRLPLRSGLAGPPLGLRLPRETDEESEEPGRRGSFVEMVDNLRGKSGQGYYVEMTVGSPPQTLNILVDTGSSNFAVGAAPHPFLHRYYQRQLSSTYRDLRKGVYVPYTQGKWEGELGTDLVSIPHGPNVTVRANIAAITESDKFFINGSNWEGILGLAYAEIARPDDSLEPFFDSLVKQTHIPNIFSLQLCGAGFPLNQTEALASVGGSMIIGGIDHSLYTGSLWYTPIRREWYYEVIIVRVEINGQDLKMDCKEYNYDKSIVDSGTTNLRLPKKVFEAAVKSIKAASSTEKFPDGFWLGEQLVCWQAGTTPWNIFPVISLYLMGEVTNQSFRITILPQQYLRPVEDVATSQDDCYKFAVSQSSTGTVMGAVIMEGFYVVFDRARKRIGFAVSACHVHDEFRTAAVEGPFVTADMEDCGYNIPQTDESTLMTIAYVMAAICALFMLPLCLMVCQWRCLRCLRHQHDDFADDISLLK

Take `CC(C)C[C@H](NC(=O)[C@H](CC(N)=O)NC(=O)[C@@H](NC(=O)[C@@H](N)CCC(=O)O)C(C)C)[C@@H](O)CC(=O)N[C@H](C(=O)N[C@@H](C)C(=O)N[C@@H](CCC(=O)O)C(=O)N[C@@H](Cc1ccccc1)C(=O)NCCOCCOCCOCCOCCC(=O)NCCOCCOCCOCCC(=O)NCCOCCOCCOCCOCCC(=O)NCCOCCOCCOCCC(=O)NCCOCCOCCOCCOCCC(N)=O)C(C)C` (H-EVN[Sta]VAEF[PEG4][PEG3][PEG4][PEG3][PEG4]-NH2): the inhibition entry in [1] was “inactive”.
In the case of `CC(C)CCC[C@@H](C)[C@H]1CC[C@H]2[C@@H]3CCC4C[C@@H](OC(=O)C[C@H](NC(=O)CCOCCOCCOCCOCCNC(=O)CCOCCOCCOCCNC(=O)CCOCCOCCOCCOCCNC(=O)CCOCCOCCOCCNC(=O)CCOCCOCCOCCOCCNC(=O)[C@H](Cc5ccccc5)NC(=O)[C@H](CCC(=O)O)NC(=O)[C@H](C)NC(=O)[C@@H](NC(=O)C[C@H](O)[C@H](CC(C)C)NC(=O)[C@H](CC(N)=O)NC(=O)[C@@H](NC(=O)[C@@H](N)CCC(=O)O)C(C)C)C(C)C)C(N)=O)CC[C@]4(C)[C@H]3CC[C@]12C` (stereo partly specified) (H-EVN[Sta]VAEF[PEG4][PEG3][PEG4][PEG3][PEG4]D(X1)-NH2), the inhibition result in test [2], in test [3], in [4], in [5], in test [6] and in test [7] was “Active” throughout. For the same compound, the inhibition entry with HeLa [8], in the test on HeLa [9], in the test on Drosophila [10] and in the test with Drosophila [11] was “Active” throughout. The result in the test on Mus musculus was Active.
Take `CCCCCCCCCCCCCCOC(=O)C[C@H](NC(=O)CCOCCOCCOCCOCCNC(=O)CCOCCOCCOCCNC(=O)CCOCCOCCOCCOCCNC(=O)CCOCCOCCOCCNC(=O)CCOCCOCCOCCOCCNC(=O)[C@H](Cc1ccccc1)NC(=O)[C@H](CCC(=O)O)NC(=O)[C@H](C)NC(=O)[C@@H](NC(=O)C[C@H](O)[C@H](CC(C)C)NC(=O)[C@H](CC(N)=O)NC(=O)[C@@H](NC(=O)[C@@H](N)CCC(=O)O)C(C)C)C(C)C)C(N)=O` (H-EVN[Sta]VAEF[PEG4][PEG3][PEG4][PEG3][PEG4]D(X2)-NH2): the inhibition result in test [12] and in test [13] was “Active” throughout.
For the compound `CCCCCCCCCCCCCCCCOC(=O)C[C@H](NC(=O)CCOCCOCCOCCOCCNC(=O)CCOCCOCCOCCNC(=O)CCOCCOCCOCCOCCNC(=O)CCOCCOCCOCCNC(=O)CCOCCOCCOCCOCCNC(=O)[C@H](Cc1ccccc1)NC(=O)[C@H](CCC(=O)O)NC(=O)[C@H](C)NC(=O)[C@@H](NC(=O)C[C@H](O)[C@H](CC(C)C)NC(=O)[C@H](CC(N)=O)NC(=O)[C@@H](NC(=O)[C@@H](N)CCC(=O)O)C(C)C)C(C)C)C(N)=O` (H-EVN[Sta]VAEF[PEG4][PEG3][PEG4][PEG3][PEG4]D(X3)-NH2), the inhibition entry in test [12] and in [13] was “Active” throughout.
For `CC(C)C[C@H](NC(=O)[C@H](CC(N)=O)NC(=O)[C@@H](NC(=O)[C@@H](N)CCC(=O)O)C(C)C)[C@@H](O)CC(=O)N[C@H](C(=O)N[C@@H](C)C(=O)N[C@@H](CCC(=O)O)C(=O)N[C@@H](Cc1ccccc1)C(N)=O)C(C)C` (HELM PEPTIDE1{E.V.N.[CC(C)C[C@H](N[*:1])[C@@H](O)CC(=O)[*:2]].V.A.E.F.[am]}$$$$V2.0), in test [14], the inhibition entry was “Active”. The inhibition entry (in test [4]; in test [15]; in the test with Mus musculus) was “inactive” in each case.
For the compound `CCN(CC)c1ccc2c(-c3ccccc3C(=O)N3CCN(C(=O)CC[C@H](NC(=O)CCNC(=O)[C@H](CCCN=C(N)N)NC(=O)[C@H](CCCN=C(N)N)NC(=O)CO[C@H]4CC[C@@]5(C)[C@@H](CC[C@@H]6[C@@H]5CC[C@]5(C)[C@@H]([C@H](C)CCCC(C)C)CC[C@@H]65)C4)C(=O)NCCC(=O)NCC(=O)N[C@@H](CCC(=O)O)C(=O)N[C@H](C(=O)N[C@@H](CC(N)=O)C(=O)N[C@@H](CC(C)C)[C@@H](O)CC(=O)N[C@H](C(=O)N[C@@H](C)C(=O)N[C@@H](CCC(=O)O)C(=O)N[C@@H](Cc4ccccc4)C(N)=O)C(C)C)C(C)C)CC3)c3ccc(=[N+](CC)CC)cc-3oc2c1` (X4-RR[βAla]E(Piperazinyl(4-RhodamineB))[βAla]GEVN[Sta]VAEF-NH2), the inhibition entry in [1] is “inactive”.

Source of the values: ChEMBL document CHEMBL1152850, “Efficient inhibition of the Alzheimer's disease beta-secretase by membrane targeting” (Science, 2008).
